This is one part of a sample in which hits are shown more often than they occur.
XBP1 UPR activ: adaptive UPR (XBP1) activation. activation, % at 20 µM. AID 463104. 330,000 tested, 0.33% active. CHO-XBP1 luciferase reporter, IRE1-XBP1 UPR activation, luminescence; percent of tunicamycin response, DMSO as zero;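 active means versus positive control, 20 µM dose yields 30% or more activation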;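 further: 100% = tunicamycin at 10 µg/mL and 0% = DMSO only wells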
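Material: CHO-XBP1 cells stably carrying IRE1-XBP1-driven luciferase reporter / Amount: 1000 cells per well / Compound: 20 µM, 1% DMSO / Times: 6 h treatment, 37 °C / Detection: luciferase luminescence / Measure: % activation of reporter signal versus tunicamycin and DMSO controls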
CHOP UPR activ: apoptotic UPR (CHOP) activation. CHO-CHOP luciferase reporter, luminescence; percent of tunicamycin response over DMSO baseline. activation, % at 10 µM. 330,000 tested, 0.34% active;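 active means at 10 µM dose, activation of 40% or more, normalized to positive control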;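 further: 100% = tunicamycin at 10 µg/mL and 0% = DMSO alone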
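Assay system: CHO-CHOP cells, stable luciferase reporter of PERK-eIF2a-CHOP signalling / Buffer or medium: F12 plus 10% serum / Compound dosing: one dose, 10 µM in 0.5% DMSO / Times: 6 h compound treatment, 37 °C / Technique: luciferase luminescence / Read-out: % reporter activation, DMSO baseline versus tunicamycin full activation / Benchmarks: tunicamycin and DMSO controls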
CHOP inhibitor: CHOP inhibition in unfolded protein response; AID 2732; CHO-K1 CHOP-promoter luciferase, tunicamycin-induced, 15-18 h; 220,000 tested, 3.8% active; inhibition, % at 10 µM;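 active means compounds that reduced the stress-induced luciferase reporter signal by more than about 70% of percent inhibition, limit read from the data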;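 further: 0% = tunicamycin plus vehicle and 100% = wells without tunicamycin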
FXN GAA850 act: frataxin GAA850 promoter activation; HEK293 lucGAA850 FXN promoter luciferase reporter, 24 h; percent of 10 µM SAHA response; activation, % at 6 µM; 360,000 tested, 0.56% active; AID 540364;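 active means activation above the average of all compounds screened plus 3 SD, cutoff fixed separately per campaign, cut at about 7.5% in these data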;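 further: 0% = DMSO wells and 100% = 10 µM SAHA wells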
* = called active by the depositor; · = not tested or not shown; ! = a repeat was not active.

SMILES | XBP1 UPR activ | CHOP UPR activ | CHOP inhibitor | FXN GAA850 act
CCOC(=O)C1(C)CCN1C(=O)c1cc(-c2ccc(Cl)cc2)oc1C (centres undefined) | · | · | · | 0
Cc1ccc(NC(=O)Nc2ccc(Cl)cc2)c(Br)c1 | 2 | 9 | 86* | 3
Cn1cccc1/C=C1\SC(=Nc2ccccc2)NC1=O | 18 | 5 | -18 | 0
CCCCCn1c(SCC(=O)OCC)nc2cc(C(=O)N3CCC(C(N)=O)CC3)ccc2c1=O | 1 | -1 | 26 | -1
CCOC(=O)c1c(CSC(=N)N)n(-c2ccc(Br)cc2)c2cc(Br)c(OC(C)=O)cc12 | · | · | 110* | 4
Cc1cc(C(=O)N2CCC(C)(C(=O)NS(=O)(=O)C3CC3)C2)n(C(C)(C)C)n1 (centres undefined) | · | · | · | 0
CC(C)CC1C(=O)N(Cc2cn(Cc3ccco3)nn2)CCS(=O)(=O)N1Cc1ccc(-c2ccc(F)cc2)cc1 (centres undefined) | · | · | · | -3
CCCc1c(C(=O)N/N=C/c2ccc3c(c2)OCO3)nnn1-c1nonc1N | · | · | · | 0
Cc1ccc(C)c2c1[nH]c1ccc([N+](=O)[O-])cc12 | -3 | 1 | 82* | 3
O=C1c2ccc3c4c(ccc(c24)C(=O)N1c1cccc(O)c1)CC3 | -4 | 0 | 93* | 3
CCc1nc2c(OCc3ccc(Cl)cc3)cccn2c1N(C)C(=O)c1ccc(C)cc1 | · | · | · | 0
NNC(=O)c1ccc(COc2ccc3c(c2)CCC3)o1 | -1 | 1 | 5 | 4
Clc1cccc(-c2ccnc3nc(-n4cccc4)nn23)c1 | 1 | -1 | 76* | 6
CN1CCN(C(=O)c2ccc(Cc3cn(C)c4ccccc34)nc2)CC1 | · | · | · | -3
CCOc1cc(CNCCc2ccc(S(N)(=O)=O)cc2)cc(Cl)c1OCc1ccccc1 | 9 | 8 | 70* | -1
CC(=O)N[C@H](C(=O)O)C(C)(C)SN=O | · | · | 17 | ·
COC(=O)c1ccc(COc2cccn3c(N(C)C(=O)CCC4CCCC4)c(C)nc23)cc1 | · | · | · | -1
COc1ccc(Cl)cc1NC(=O)COC(=O)C1CCCCC1 | 0 | 4 | · | 2
Cc1ccc(C(=O)N/N=C/c2ccc([N+](=O)[O-])s2)cc1 | -11 | -9 | 70* | -15
Cc1ccc(-n2ncc3c(N4CCN(c5ccccc5)CC4)ncnc32)c(C)c1 | -7 | -6 | 84* | -4
CCOC(=O)/C(C#N)=C1\Nc2ccccc2N=C1N(CC(C)C)CC(C)C | -4 | 1 | 77* | -3
CCOc1ccc(N=C2SC(C(=O)Nc3ccccc3C#N)C(N)=C2C(=O)Nc2ccc(Cl)cc2)cc1 (centres undefined) | 1 | -1 | 76* | -2
CC1(C)Cc2nc3oc4c(=O)n(CC(=O)Nc5ccc(Cl)cc5)cnc4c3cc2CO1 | -1 | 2 | 95* | 0
COc1cc(-c2nc3ccc4ccccc4c3c3c2CCC3)ccc1O | 1 | 3 | 86* | 0
Cc1ccc(-c2nn(-c3ccccc3)cc2C2CC(c3ccccc3)=NN2C(=O)CCC(=O)O)cc1 (centres undefined) | -3 | 0 | 24 | 1
SMILES | XBP1 UPR activ | CHOP UPR activ | CHOP inhibitor | FXN GAA850 act
Oc1ccccc1-c1cc(C(F)(F)F)nc(-c2ccccc2)n1 | -2 | -2 | 73* | 2
O=C(Cn1nnc(-c2ccccc2)c1COc1ccc2ccccc2c1)NCC1CC1 | · | · | · | 0
CC(C)(C)Nc1nc(SCc2ccccc2)nc(N2CCOCC2)n1 | 1 | -3 | 74* | 5
N#Cc1nc(-c2ccc(F)cc2)oc1NCc1ccccc1 | 1 | 1 | 82* | 4
Cc1c(C(=O)NN)[nH]c2ccc([N+](=O)[O-])cc12 | -2 | 0 | 0 | -4
CCOc1nc(CC(C)C)c2c(c1C#N)CC(C)(C)OC2 | -2 | 1 | 74* | 3
Cc1onc(-c2c(F)cccc2Cl)c1C(=O)Nc1nc2c(s1)CCCC2 | -3 | 1 | 84* | -1
O=C1[C@H]2[C@@H](c3ccc(F)cc3)N3C(=O)N(c4cccc(Br)c4)C(=O)[C@@]3(Cc3ccccc3)[C@H]2C(=O)N1C1CCCCC1 | 0 | 9 | · | 6
Cc1coc2c(C)c3oc(=O)c(CCC(=O)N[C@H](C(=O)O)C(C)C)c(C)c3cc12 | · | · | · | 0
O=c1oc(-c2ccc(O)c(O)c2)cc2cc(O)cc(O)c12 | 11 | 9 | · | 7
Cc1ccc(C)c(N=Cc2cc3c(cc2[N+](=O)[O-])OCO3)c1 | 4 | 3 | 81* | -1
O=C(COC(=O)c1n[nH]c(=O)c2ccccc12)c1ccc(Cl)cc1 | 0 | 1 | -29 | 1
Nc1c(-c2ccccc2)cnn1-c1cccc(Cl)c1 | -8 | 4 | · | 3
CSC1=NCCN1C(=O)c1c(-c2ccccc2Cl)noc1C | -2 | 3 | 89* | 1
COC(=O)c1cnc(NC(=O)C2(C)CCN2C(=O)C(C)C)s1 (centres undefined) | · | · | · | 0
O=[N+]([O-])c1ccccc1NCCNc1ncc(C(F)(F)F)cc1Cl | -1 | 2 | 58 | 2
CN(C)CCNc1nc2sc3c(c2c(=O)n1CCc1ccccc1)CCCCC3 | 8 | 5 | 2 | 0
CNc1cncc(-c2cccc(O)c2)n1 | · | · | · | 1
O=C1c2ccccc2C(=O)N1OCc1cccc(Cl)c1 | 1 | -1 | 28 | 2
O=C(CN1C(=O)C2C3C=CC(C3)C2C1=O)N1CC(=O)N(CCc2ccccc2)C(=O)C1 (centres undefined) | 0 | -5 | 74* | 0
O=C(Oc1ccccc1C(=O)Nc1ccccc1)c1ccc(Br)c([N+](=O)[O-])c1 | 2 | 9 | 84* | 3
O=S(=O)(c1ccccc1)N1CCN=C1SCc1ccc(Cl)c(Cl)c1 | 3 | 1 | 72* | 0
CCOC(=O)C1(S(=O)(=O)c2ccc(Cl)cc2)CCN(Cc2ccc(C)cc2)CC1 | 0 | -1 | 74* | 0
CCc1cc2c(N3CCN(c4ccccc4)CC3)ncnc2s1 | 3 | -1 | 77* | -1
Nc1ccc(-c2nc3ccc(C(=O)O)cc3s2)cc1 | · | · | 92* | -8
COc1ccc(/C=C/C(=O)c2cc(Cl)cc(Cl)c2O)c(OC)c1 | 4 | 6 | 71* | -1
CCc1ccc2[nH]c(=O)c(CN(CCCN3CCOCC3)C(=O)Nc3ccc(F)cc3)cc2c1 | 8 | 0 | 71* | -3
CCC(=O)N1CCC(C)(C(=O)Nc2ccc3c(c2)OCO3)C1 (centres undefined) | · | · | · | 1
CCCCNC(=O)C1(C)CCCCN1CC(=O)c1ccc(OC)cc1 (centres undefined) | · | · | · | -2
CSc1cccc(NC(=O)C(C)Sc2ccc(C)cc2)c1 (centres undefined) | 0 | 3 | 78* | 0

Screening results deposited in PubChem BioAssay by several laboratories.
